This passage reports zone of inhibition and MIC results from ChEMBL document CHEMBL1156668, “Synthesis and antimicrobial activity of novel sulfone-linked bis heterocycles” (2008).

Converted amounts (≈) assume the structure as drawn.

What all share (assay type): functional
The subject of test [1] is Bacillus subtilis. The experiment in a line: Antibacterial activity against Bacillus subtilis at 100 ug after 24 hrs by agar disc-diffusion method. Conditions: read-out: IZ. Put shortly:
(§1)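 Agar disc diffusion on nutrient agar with bacterial strains from NCIM, Pune. Sterile 6 mm filter-paper discs were wetted with compound in DMSO and placed on plates already inoculated with each organism. Plates were incubated at 37 °C, and the diameter of the growth-inhibition zone was measured after 24 h.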
Background: Agar diffusion results depend on both activity and mobility in agar.

Test [2] relates to Klebsiella pneumoniae. Nature of the test: Antibacterial activity against Klebsiella pneumoniae at 100 ug after 24 hrs by agar disc-diffusion method. Conditions: read-out: IZ. Put shortly:
as §1

Test [3] deals with Curvularia lunata. Nature of the test: Antifungal activity against Curvularia lunata at 100 ug after 48 hrs by agar disc-diffusion method. Conditions: read-out: IZ. Put shortly:
(§2)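 Fungal strains from NCIM, Pune, were tested by disc diffusion on nutrient agar. Sterile 6 mm paper discs moistened with the compound solution in DMSO were placed on plates pre-inoculated with each fungus. Plates were incubated at 37 °C, and the inhibition-zone diameter was read after 48 h.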

Test [4] concerns Staphylococcus aureus. The experiment in a line: Antibacterial activity against Staphylococcus aureus at 100 ug after 24 hrs by agar disc-diffusion method. The following applies: read-out: IZ. Put shortly:
as §1

Test [5] has as its system Escherichia coli. The experiment in a line: Antibacterial activity against Escherichia coli at 100 ug after 24 hrs by agar disc-diffusion method. The following applies: read-out: IZ. The method in brief:
as §1

The subject of test [6] is Staphylococcus aureus. Nature of the test: Antibacterial activity against Staphylococcus aureus at 200 ug after 24 hrs by agar disc-diffusion method. The following applies: read-out: IZ. The method in brief:
as §1

Test [7] concerns Aspergillus niger. The experiment in a line: Antifungal activity against Aspergillus niger at 200 ug after 48 hrs by agar disc-diffusion method. Conditions: read-out: IZ. Put shortly:
as §2

Test [8] concerns Klebsiella pneumoniae. Nature of the test: Antibacterial activity against Klebsiella pneumoniae at 200 ug after 24 hrs by agar disc-diffusion method. Conditions: read-out: IZ. Put shortly:
as §1

Test [9] relates to Fusarium solani. The experiment in a line: Antifungal activity against Fusarium solani at 100 ug after 48 hrs by agar disc-diffusion method. The following applies: read-out: IZ. Put shortly: as §2
For test [10], the system named is Fusarium solani. Nature of the test: Antifungal activity against Fusarium solani at 200 ug after 48 hrs by agar disc-diffusion method. Conditions: read-out: IZ. Put shortly:
as §2

Test [11] deals with Curvularia lunata. Nature of the test: Antifungal activity against Curvularia lunata at 200 ug after 48 hrs by agar disc-diffusion method. Conditions: read-out: IZ. The method in brief: as §2
In test [12] the test system is Escherichia coli. The experiment in a line: Antibacterial activity against Escherichia coli at 200 ug after 24 hrs by agar disc-diffusion method. Conditions: read-out: IZ. The method in brief: as §1
In test [13] the test system is Bacillus subtilis. Nature of the test: Antibacterial activity against Bacillus subtilis at 200 ug after 24 hrs by agar disc-diffusion method. The following applies: read-out: IZ. Put shortly: as §1
Test [14] deals with Aspergillus niger. The experiment in a line: Antifungal activity against Aspergillus niger at 100 ug after 48 hrs by agar disc-diffusion method. The following applies: read-out: IZ. The method in brief: as §2
Test [15] relates to Curvularia lunata. Nature of the test: Antifungal activity against Curvularia lunata after 48 hrs by microdilution susceptibility method. Put shortly:
(§3)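 Broth microdilution with fungi from NCIM, Pune. Fungal suspensions were added to wells containing the compound and incubated at 36 °C for 48 h. MIC was recorded as the lowest concentration with no turbidity, that is, no visible growth.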
On the technique in general: Dilution methods test growth across graded concentrations, often in twofold steps.

In test [16] the test system is Staphylococcus aureus. The experiment in a line: Antibacterial activity against Staphylococcus aureus after 24 hrs by microdilution susceptibility method. Put shortly: (§4)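 Microdilution susceptibility test on bacterial strains from NCIM, Pune. Microorganism suspensions were inoculated into wells containing the compound and incubated at 36 °C for 24 h. MIC was taken as the lowest concentration showing no turbidity, meaning complete inhibition of visible growth.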

The test system of test [17] is Fusarium solani. Nature of the test: Antifungal activity against Fusarium solani after 48 hrs by microdilution susceptibility method. The method in brief: as §3
In test [18] the test system is Bacillus subtilis. The experiment in a line: Antibacterial activity against Bacillus subtilis after 24 hrs by microdilution susceptibility method. The method in brief:
as §4

Test [19] deals with Escherichia coli. Nature of the test: Antibacterial activity against Escherichia coli after 24 hrs by microdilution susceptibility method. The method in brief:
as §4

Test [20] relates to Aspergillus niger. The experiment in a line: Antifungal activity against Aspergillus niger after 48 hrs by microdilution susceptibility method. Put shortly:
as §3

In test [21] the test system is Klebsiella pneumoniae. The experiment in a line: Antibacterial activity against Klebsiella pneumoniae after 24 hrs by microdilution susceptibility method. The method in brief:
as §4

`Cc1ccc([C@H]2CNN=C2S(=O)(=O)Cc2nnc(S)n2N)cc1`: the zone of inhibition at 100 µg/disc with Bacillus subtilis [1] came to 27 mm; in the test with Klebsiella pneumoniae [2], 22 mm; in the test with Curvularia lunata [3] it was 34 mm; in the test on Staphylococcus aureus [4] it was 25 mm; in the test on Escherichia coli [5], 24 mm; in the test with Fusarium solani [9], 32 mm. Also, in the test on Aspergillus niger [14], the zone of inhibition at 100 µg/disc was found to be 35 mm. The zone of inhibition at 200 µg/disc in the test with Staphylococcus aureus [6] was determined as 28 mm; in the test on Aspergillus niger [7], 38 mm; in the test with Klebsiella pneumoniae [8] it was 24 mm; in the test with Fusarium solani [10] it was 37 mm; in the test on Curvularia lunata [11], 39 mm; with Escherichia coli [12] it was 26 mm. The zone of inhibition at 200 µg/disc in the test with Bacillus subtilis [13] was found to be 29 mm.
As to `O=S(=O)(Cc1nnc(S)s1)C1=NNC[C@@H]1c1ccccc1`, the zone of inhibition at 100 µg/disc came to 20 mm in the test with Bacillus subtilis [1]; 17 mm with Klebsiella pneumoniae [2]; 26 mm with Curvularia lunata [3]; 18 mm with Staphylococcus aureus [4]; 15 mm in the test with Escherichia coli [5]; 22 mm with Fusarium solani [9]. Further, the zone of inhibition at 100 µg/disc with Aspergillus niger [14] came to 25 mm. The zone of inhibition at 200 µg/disc in the test on Staphylococcus aureus [6] stood at 21 mm; with Aspergillus niger [7] it was 28 mm; in the test with Klebsiella pneumoniae [8], 20 mm; in the test with Fusarium solani [10], 24 mm; in the test with Curvularia lunata [11], 29 mm; with Escherichia coli [12] it was 20 mm. Moreover, the zone of inhibition at 200 µg/disc in the test on Bacillus subtilis [13] stood at 23 mm.
With `O=S(=O)(Cc1nnc(S)o1)C1=NNC[C@@H]1c1ccccc1`, the zone of inhibition at 100 µg/disc with Bacillus subtilis [1] turned out to be 13 mm; with Klebsiella pneumoniae [2], 14 mm; in the test with Curvularia lunata [3], 17 mm; in the test with Staphylococcus aureus [4], 14 mm; with Escherichia coli [5] it was 15 mm; with Fusarium solani [9], 17 mm. For the same molecule, the zone of inhibition at 100 µg/disc in the test on Aspergillus niger [14] was found to be 16 mm. In addition, the zone of inhibition at 200 µg/disc with Staphylococcus aureus [6] was 16 mm; in the test on Aspergillus niger [7], 21 mm; in the test on Klebsiella pneumoniae [8], 16 mm; in the test with Fusarium solani [10], 19 mm; in the test on Curvularia lunata [11] it was 22 mm; with Escherichia coli [12], 18 mm. In addition, the zone of inhibition at 200 µg/disc in the test with Bacillus subtilis [13] came to 15 mm.
Consider `Cc1ccc([C@H]2CNN=C2S(=O)(=O)Cc2nnc(S)o2)cc1`, for which the zone of inhibition at 100 µg/disc with Bacillus subtilis [1] came to 13 mm; in the test with Klebsiella pneumoniae [2] it was 10 mm; in the test with Curvularia lunata [3] it was 16 mm; with Staphylococcus aureus [4], 12 mm; in the test with Escherichia coli [5] it was 12 mm; in the test on Fusarium solani [9], 16 mm. In the test on Aspergillus niger [14], the zone of inhibition at 100 µg/disc was 17 mm. In addition, the zone of inhibition at 200 µg/disc in the test with Staphylococcus aureus [6] stood at 15 mm; in the test with Aspergillus niger [7], 21 mm; in the test on Klebsiella pneumoniae [8], 12 mm; in the test on Fusarium solani [10], 20 mm; in the test with Curvularia lunata [11] it was 18 mm; in the test on Escherichia coli [12], 14 mm. Besides, in the test on Bacillus subtilis [13], the zone of inhibition at 200 µg/disc came out at 16 mm.
Broadly, the MIC is the lowest concentration that inhibits growth of the organism. Low values mean inhibition by little substance, high ones a need for much substance. As for `Nn1c(S)nnc1CS(=O)(=O)C1=NNC[C@@H]1c1ccc(Cl)cc1`, the minimum inhibitory concentration (MIC) in the test on Curvularia lunata [15] was determined as 12.5 µg/mL (≈ 33.5 µM); against Staphylococcus aureus [16], 12.5 µg/mL (≈ 33.5 µM); in the test with Fusarium solani [17], 25 µg/mL (≈ 67 µM); in the test on Bacillus subtilis [18], 12.5 µg/mL (≈ 33.5 µM); against Escherichia coli [19], 50 µg/mL (≈ 134 µM); against Aspergillus niger [20], 25 µg/mL (≈ 67 µM). This molecule yielded an MIC in the test on Klebsiella pneumoniae [21] of 50 µg/mL (≈ 134 µM). The zone of inhibition at 100 µg/disc in the test on Bacillus subtilis [1] was 34 mm; with Klebsiella pneumoniae [2], 26 mm; in the test on Curvularia lunata [3] it was 39 mm; with Staphylococcus aureus [4] it was 32 mm; in the test on Escherichia coli [5], 23 mm; with Fusarium solani [9] it was 40 mm. Further, the zone of inhibition at 100 µg/disc in the test on Aspergillus niger [14] is 36 mm. The zone of inhibition at 200 µg/disc with Staphylococcus aureus [6] worked out at 35 mm; in the test on Aspergillus niger [7], 40 mm; in the test with Klebsiella pneumoniae [8], 28 mm; in the test with Fusarium solani [10] it was 43 mm; in the test with Curvularia lunata [11] it was 42 mm; with Escherichia coli [12], 25 mm. In addition, the zone of inhibition at 200 µg/disc in the test on Bacillus subtilis [13] was 36 mm.
For the molecule `O=S(=O)(Cc1nnc(S)o1)C1=NNC[C@@H]1c1ccc(Cl)cc1`, the zone of inhibition at 100 µg/disc with Bacillus subtilis [1] came to 15 mm; in the test on Klebsiella pneumoniae [2] it was 11 mm; with Curvularia lunata [3], 16 mm; with Staphylococcus aureus [4], 13 mm; in the test on Escherichia coli [5] it was 11 mm; with Fusarium solani [9] it was 15 mm. Also, in the test with Aspergillus niger [14], the zone of inhibition at 100 µg/disc is 14 mm. Moreover, the zone of inhibition at 200 µg/disc came to 17 mm in the test on Staphylococcus aureus [6]; 18 mm in the test with Aspergillus niger [7]; 14 mm in the test on Klebsiella pneumoniae [8]; 18 mm with Fusarium solani [10]; 19 mm with Curvularia lunata [11]; 13 mm in the test with Escherichia coli [12]. For the same molecule, the zone of inhibition at 200 µg/disc with Bacillus subtilis [13] was determined as 18 mm.
As for `Cc1ccc([C@H]2CNN=C2S(=O)(=O)Cc2nnc(S)s2)cc1`, the zone of inhibition at 100 µg/disc with Bacillus subtilis [1] stood at 16 mm; in the test with Klebsiella pneumoniae [2], 16 mm; with Curvularia lunata [3] it was 20 mm; with Staphylococcus aureus [4] it was 14 mm; in the test with Escherichia coli [5], 18 mm; with Fusarium solani [9], 24 mm. Also, in the test on Aspergillus niger [14], the zone of inhibition at 100 µg/disc was 22 mm. In addition, the zone of inhibition at 200 µg/disc in the test with Staphylococcus aureus [6] came to 17 mm; in the test with Aspergillus niger [7] it was 24 mm; with Klebsiella pneumoniae [8] it was 19 mm; in the test with Fusarium solani [10], 26 mm; in the test with Curvularia lunata [11] it was 23 mm; in the test with Escherichia coli [12], 21 mm. The zone of inhibition at 200 µg/disc in the test on Bacillus subtilis [13] turned out to be 19 mm.
Take `O=C(N[C@H](CO)[C@H](O)c1ccc([N+](=O)[O-])cc1)C(Cl)Cl` [CHLORAMPHENICOL]: the MIC is 6.25 µg/mL (≈ 19.3 µM) against Staphylococcus aureus [16], 6.25 µg/mL (≈ 19.3 µM) against Bacillus subtilis [18], 6.25 µg/mL (≈ 19.3 µM) against Escherichia coli [19] and 12.5 µg/mL (≈ 38.7 µM) against Klebsiella pneumoniae [21]. Also, the zone of inhibition at 100 µg/disc was 38 mm in the test with Bacillus subtilis [1], 42 mm in the test with Klebsiella pneumoniae [2], 35 mm in the test with Staphylococcus aureus [4] and 40 mm in the test with Escherichia coli [5]. Besides, the zone of inhibition at 200 µg/disc was 39 mm in the test on Staphylococcus aureus [6], 45 mm in the test on Klebsiella pneumoniae [8], 44 mm in the test on Escherichia coli [12] and 41 mm in the test with Bacillus subtilis [13].
For `CC(=O)N1CCN(c2ccc(OCC3COC(Cn4ccnc4)(c4ccc(Cl)cc4Cl)O3)cc2)CC1` (stereo unspecified) [KETOCONAZOLE], the MIC turned out to be 6.25 µg/mL (≈ 11.8 µM) with Curvularia lunata [15], 12.5 µg/mL (≈ 23.5 µM) against Fusarium solani [17] and 6.25 µg/mL (≈ 11.8 µM) in the test on Aspergillus niger [20]. In addition, the zone of inhibition at 100 µg/disc amounted to 41 mm with Curvularia lunata [3], 38 mm in the test with Fusarium solani [9] and 36 mm with Aspergillus niger [14]. In addition, the zone of inhibition at 200 µg/disc with Aspergillus niger [7] amounted to 39 mm; with Fusarium solani [10], 42 mm; in the test on Curvularia lunata [11], 44 mm.
